Assays:
NaV1.5 = NaV1.5 (Homo sapiens, UniProt Q14524); assay: Cell membrane chromatography; assay type: binding; settings: capacity factor k′; reflects potential cardiac toxicity; k′ < 0 labeled as 0
rats [1] = assay: Cutaneous trunci pinprick model; assay type: in vivo, rat; settings: 62.3 mmol/L
Outline: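 Male SD rats under 1%–3% isoflurane had about 6 cm × 6 cm of back shaved, swabbed with alcohol and split into four areas. Test compound (62.3 mmol/L) was given by s.c. infiltration. Pinprick scored 1 for no response and 0 for response. Duration ran from onset to expiration, expressed as mean-score MPE. Effective block was ≥50% MPE; complete block was 100% MPE.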

rats [2] = assay: Sciatic nerve block model; assay type: in vivo, rat; settings: 62.3 mmol/L near sciatic nerve; for motor block duration: extensor postural thrust; for duration of effective sensory blockade: hotplate test
Outline: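 Test compound (62.3 mmol/L) was injected near the sciatic nerve. Hind limbs were tested every 30 min until back to pre-test baseline. Sensory: paw withdrawal latency on a 55 °C hotplate, timed by stopwatch. Motor: extensor postural thrust in grams on a digital balance. Recovery was 50% of baseline.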

rats [3] = assay: Plantar incisional pain model; assay type: in vivo, rat; settings: 0.2 mL near incision
Outline: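 Rats with a plantar incision received test compound or saline, 0.2 mL, near the incision. Local anesthesia was assessed by von Frey stimulation of the lateral sole.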

Sequence of NaV1.5 (Q14524 whole entry): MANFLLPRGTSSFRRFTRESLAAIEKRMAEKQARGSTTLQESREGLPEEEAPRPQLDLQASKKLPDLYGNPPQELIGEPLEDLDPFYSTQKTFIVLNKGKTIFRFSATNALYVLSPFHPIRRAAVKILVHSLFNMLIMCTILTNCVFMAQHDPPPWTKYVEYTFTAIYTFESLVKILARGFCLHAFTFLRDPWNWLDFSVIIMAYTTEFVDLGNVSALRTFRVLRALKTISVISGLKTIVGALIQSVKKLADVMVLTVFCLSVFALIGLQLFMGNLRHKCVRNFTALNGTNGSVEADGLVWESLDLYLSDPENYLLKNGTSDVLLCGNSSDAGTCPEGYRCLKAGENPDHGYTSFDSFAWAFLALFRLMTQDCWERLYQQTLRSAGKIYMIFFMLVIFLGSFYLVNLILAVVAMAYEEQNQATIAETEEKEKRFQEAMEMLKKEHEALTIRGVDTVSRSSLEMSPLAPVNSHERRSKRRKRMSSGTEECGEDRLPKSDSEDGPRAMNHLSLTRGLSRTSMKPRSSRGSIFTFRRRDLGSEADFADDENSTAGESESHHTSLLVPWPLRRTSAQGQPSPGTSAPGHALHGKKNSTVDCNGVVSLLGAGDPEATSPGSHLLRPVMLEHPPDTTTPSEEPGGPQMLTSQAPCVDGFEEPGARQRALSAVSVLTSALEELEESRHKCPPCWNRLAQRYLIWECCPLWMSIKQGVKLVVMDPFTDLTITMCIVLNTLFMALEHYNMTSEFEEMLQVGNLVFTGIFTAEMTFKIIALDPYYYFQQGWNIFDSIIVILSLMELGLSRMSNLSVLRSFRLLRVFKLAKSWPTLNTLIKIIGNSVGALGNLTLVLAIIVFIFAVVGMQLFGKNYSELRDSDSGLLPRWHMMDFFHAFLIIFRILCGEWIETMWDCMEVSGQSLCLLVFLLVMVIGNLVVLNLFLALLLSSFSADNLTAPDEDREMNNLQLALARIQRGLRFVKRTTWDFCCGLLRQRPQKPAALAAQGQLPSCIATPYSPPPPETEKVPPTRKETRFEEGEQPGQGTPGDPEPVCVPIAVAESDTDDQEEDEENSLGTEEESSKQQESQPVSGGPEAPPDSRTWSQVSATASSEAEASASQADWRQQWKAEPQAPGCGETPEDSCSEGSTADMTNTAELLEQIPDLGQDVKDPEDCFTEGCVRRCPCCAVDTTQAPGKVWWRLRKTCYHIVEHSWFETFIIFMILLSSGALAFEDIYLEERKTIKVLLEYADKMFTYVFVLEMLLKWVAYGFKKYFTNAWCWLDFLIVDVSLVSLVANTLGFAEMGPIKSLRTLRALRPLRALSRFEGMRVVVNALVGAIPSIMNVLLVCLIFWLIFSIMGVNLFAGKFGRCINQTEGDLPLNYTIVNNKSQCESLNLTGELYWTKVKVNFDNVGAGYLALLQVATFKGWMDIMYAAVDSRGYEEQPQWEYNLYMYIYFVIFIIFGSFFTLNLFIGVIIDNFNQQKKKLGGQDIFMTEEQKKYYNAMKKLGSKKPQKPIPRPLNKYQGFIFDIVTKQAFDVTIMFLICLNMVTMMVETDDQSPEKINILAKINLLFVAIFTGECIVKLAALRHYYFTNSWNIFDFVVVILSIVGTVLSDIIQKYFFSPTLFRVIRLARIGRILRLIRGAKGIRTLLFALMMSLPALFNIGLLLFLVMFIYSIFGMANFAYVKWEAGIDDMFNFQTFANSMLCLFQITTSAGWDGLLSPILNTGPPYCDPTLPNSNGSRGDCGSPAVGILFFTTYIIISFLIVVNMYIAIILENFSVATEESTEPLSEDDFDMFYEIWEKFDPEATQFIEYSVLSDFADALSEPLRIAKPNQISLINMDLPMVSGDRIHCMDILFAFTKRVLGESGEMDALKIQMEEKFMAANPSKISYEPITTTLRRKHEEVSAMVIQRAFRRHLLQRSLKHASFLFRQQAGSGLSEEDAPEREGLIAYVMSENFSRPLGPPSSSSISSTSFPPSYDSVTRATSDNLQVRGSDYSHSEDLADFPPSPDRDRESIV

| SMILES | k′ NaV1.5 (NaV1.5) | further results |
| --- | --- | --- |
| COC(=O)c1scc(C)c1NC(=O)C(C)N1CCNCC1 (stereo not drawn) [AT-1, methyl 4-methyl-3-(2-(piperazin-1-yl)propanamido)thiophene-2-carboxylate] | 80.8 | subcutaneous infiltration duration (rats [1]): 240 min |
| COC(=O)c1scc(C)c1NC(=O)C(C)N1CCN(C)C(C)C1 (stereo not drawn) [AT-2, Methyl 3-(2-(3,4-dimethylpiperazin-1-yl)propanamido)-4-methylthiophene-2-carboxylate] | 92 |  |
| COC(=O)c1scc(C)c1NC(=O)C(C)N1CCCCC1 (stereo not drawn) [AT-3, Methyl 4-methyl-3-(2-(piperidin-1-yl)propanamido)thiophene-2-carboxylate] | 1.1 |  |
| COC(=O)c1scc(C)c1NC(=O)C(C)N1CC(C)CC(C)C1 (stereo not drawn) [AT-4, Methyl 3-(2-(3,5-dimethylpiperidin-1-yl)propanamido)-4-methylthiophene-2-carboxylate] | 71.2 |  |
| COC(=O)c1scc(C)c1NC(=O)C(C)N1CCOCC1 (stereo not drawn) [AT-5, Methyl 4-methyl-3-(2-morpholinopropanamido)thiophene-2-carboxylate] | 18.4 |  |
| COC(=O)c1scc(C)c1NC(=O)C(C)N1CCOCC1C (stereo not drawn) [AT-6, Methyl 4-methyl-3-(2-(3-methylmorpholino)propanamido)thiophene-2-carboxylate] | 28 |  |
| COC(=O)c1scc(C)c1NC(=O)C(C)N1C(C)COCC1C (stereo not drawn) [AT-7, Methyl 3-(2-(3,5-dimethylmorpholino)propanamido)-4-methylthiophene-2-carboxylate] | 24 |  |
| COC(=O)c1scc(C)c1NC(=O)C(C)N1CC(C)OC(C)(C)C1 (stereo not drawn) [AT-8, Methyl 4-methyl-3-(2-(2,2,6-trimethylmorpholino)propanamido)thiophene-2-carboxylate] | 36.8 |  |
| COC(=O)c1scc(C)c1NC(=O)C(C)N1CCSCC1 (stereo not drawn) [AT-9, Methyl 4-methyl-3-(2-thiomorpholinopropanamido)thiophene-2-carboxylate] | 48.6 |  |
| COC(=O)c1scc(C)c1NC(=O)C(C)N1CCS(=O)(=O)CC1 (stereo not drawn) [AT-10, Methyl 3-(2-(1,1-dioxidothiomorpholino)propanamido)-4-methylthiophene-2-carboxylate] | 0 |  |
| COC(=O)c1scc(C)c1NC(=O)C(C)N1CCN(C)CC1 (stereo not drawn) [AT-11, Methyl 4-methyl-3-(2-(4-methylpiperazin-1-yl)propanamido)thiophene-2-carboxylate] | 8 | subcutaneous infiltration duration (rats [1]): 260 min |
| CCN1CCN(C(C)C(=O)Nc2c(C)csc2C(=O)OC)CC1 (stereo not drawn) [AT-12, Methyl 3-(2-(4-ethylpiperazin-1-yl)propanamido)-4-methylthiophene-2-carboxylate] | 1.2 |  |
| COC(=O)c1scc(C)c1NC(=O)C(C)N1CCN(C(C)C)CC1 (stereo not drawn) [AT-13, Methyl 3-(2-(4-isopropylpiperazin-1-yl)propanamido)-4-methylthiophene-2-carboxylate] | 23.2 | motor block duration (rats [2]): 140 min; duration of effective sensory blockade (rats [2]): 145 min; subcutaneous infiltration duration (rats [1]): 275 min; anesthesia result in acute inflammation model through plantar incision (rats [3]): improved results |
| COC(=O)c1scc(C)c1NC(=O)C(C)N1CCN(CC2CC2)CC1 (stereo not drawn) [AT-14, Methyl 3-(2-(4-(cyclopropylmethyl)piperazin-1-yl)propanamido)-4-methylthiophene-2-carboxylate] | 22 |  |
| COC(=O)c1scc(C)c1NC(=O)C(C)N1CCN(C(C)(C)C)CC1 (stereo not drawn) [AT-15, Methyl 3-(2-(4-(tert-butyl)piperazin-1-yl)propanamido)-4-methylthiophene-2-carboxylate] | 116.4 | motor block duration (rats [2]): 210 min; duration of effective sensory blockade (rats [2]): 190 min; subcutaneous infiltration duration (rats [1]): 205 min |
| CCCN1CCN(C(C)C(=O)Nc2c(C)csc2C(=O)OC)CC1 (stereo not drawn) [AT-16, Methyl 4-methyl-3-(2-(4-propylpiperazin-1-yl)propanamido)thiophene-2-carboxylate] | 42.4 |  |
| COC(=O)c1scc(C)c1NC(=O)C(C)N1CCN(c2ccccc2)CC1 (stereo not drawn) [AT-18, Methyl 4-methyl-3-(2-(4-phenylpiperazin-1-yl)propanamido)thiophene-2-carboxylate] | 57.8 |  |
| COC(=O)c1scc(C)c1NC(=O)C(C)N1CCN(CCO)CC1 (stereo not drawn) [AT-19, Methyl 3-(2-(4-(2-hydroxyethyl)piperazin-1-yl)propanamido)-4-methylthiophene-2-carboxylate] | 92 |  |
| COCCN1CCN(C(C)C(=O)Nc2c(C)csc2C(=O)OC)CC1 (stereo not drawn) [AT-20, Methyl 3-(2-(4-(2-methoxyethyl)piperazin-1-yl)propanamido)-4-methylthiophene-2-carboxylate] | 92 |  |
| COC(=O)c1scc(C)c1NC(=O)CN1CCN(C(C)C)CC1 [AT-21, Methyl 3-(2-(4-isopropylpiperazin-1-yl)acetamido)-4-methylthiophene-2-carboxylate] | 5.8 | subcutaneous infiltration effect compared with AT (rats [1]): fewer effects than AT |
| CCC(C(=O)Nc1c(C)csc1C(=O)OC)N1CCN(C(C)C)CC1 (stereo not drawn) [AT-22, Methyl 3-(2-(4-isopropylpiperazin-1-yl)butanamido)-4-methylthiophene-2-carboxylate] | 21.4 | motor block duration (rats [2]): 240 min; duration of effective sensory blockade (rats [2]): 220 min; subcutaneous infiltration duration (rats [1]): 260 min |
| COCCN(CCOC)C(C)C(=O)Nc1c(C)csc1C(=O)OC (stereo not drawn) [AT-23, Methyl 3-(2-(bis(2-methoxyethyl)amino)propanamido)-4-methylthiophene-2-carboxylate] | 43.6 |  |
| CCN(CCO)C(C)C(=O)Nc1c(C)csc1C(=O)OC (stereo not drawn) [AT-24, Methyl 3-(2-(ethyl(2-hydroxyethyl)amino)propanamido)-4-methylthiophene-2-carboxylate] | 27.6 |  |
| COC(=O)c1scc(C)c1NC(=O)C(C)N(CCO)CCO (stereo not drawn) [AT-25, Methyl 3-(2-(bis(2-hydroxyethyl)amino)propanamido)-4-methylthiophene-2-carboxylate] | 12.1 |  |
| COC(=O)c1scc(C)c1NC(=O)C(C)NCCN1CCOCC1 (stereo not drawn) [AT-26, Methyl 4-methyl-3-(2-((2-morpholinoethyl)amino)propanamido)thiophene-2-carboxylate] | 72.4 |  |
| CCCNC(C)C(=O)Nc1c(C)csc1C(=O)OCC (stereo not drawn) [AT-27, Ethyl 4-methyl-3-(2-(propylamino)propanamido)thiophene-2-carboxylate] | 0.6 |  |
| CCCNC(C)C(=O)Nc1c(C)csc1C(=O)OCCC (stereo not drawn) [AT-28, Propyl 4-methyl-3-(2-(propylamino)propanamido)thiophene-2-carboxylate] | 38 |  |
| CCCCOC(=O)c1scc(C)c1NC(=O)C(C)NCCC (stereo not drawn) [AT-29, Butyl 4-methyl-3-(2-(propylamino)propanamido)thiophene-2-carboxylate] | 35 |  |
| CCCNC(C)C(=O)Nc1c(C)csc1C(=O)OCC(C)C (stereo not drawn) [AT-30, Isobutyl 4-methyl-3-(2-(propylamino)propanamido)thiophene-2-carboxylate] | 105.4 |  |

Reference: PMC11252475 (Acta Pharmaceutica Sinica. B, 2024)
